From ChEMBL document CHEMBL1146752, “Oxamyl dipeptide caspase inhibitors developed for the treatment of stroke” (Bioorg Med Chem Lett, 2004)

Legend:
THP-1 = test: Inhibitory activity evaluated against human THP-1 cell line in cellular assay; format: functional, cell-based
Procedure, shortened: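 Human cells (monocytes; THP-1 line) in a caspase-1-dependent cellular assay run for 24 h at 37 °C. Read-out is IC50 (µM).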

Rattus norvegicus = organism: Rattus norvegicus; test: Inhibitory activity evaluated against rat Con A embryonic cortical neurons in cellular assay; format: functional
Jurkat = test: Inhibitory activity evaluated against human jurkat cell line in cellular assay; format: functional, cell-based
Procedure, shortened: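 Human Jurkat cells, in an assay where caspase-8 is relevant but other caspases also contribute. Run for 24 h at 37 °C. Read-out is IC50 (µM).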

SKW 6.4 = test: Inhibitory activity was evaluated against human SKW 6.4 cell line in cellular assay; format: functional, cell-based
Procedure, shortened: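 Cellular assay (Con A; SKW 6.4 cells) run for 24 h at 37 °C. Read-out is IC50 (µM).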

IC50 (THP-1) | IC50 (Jurkat) | IC50 (SKW 6.4) | Structure (SMILES) | IC50 (Rattus norvegicus)
1500 nM | 81 nM | 1540 nM | CC(C)[C@H](NC(=O)C(=O)Nc1ccccc1I)C(=O)N[C@@H](CC(=O)O)C(=O)COc1c(F)c(F)cc(F)c1F | 1000 nM
1850 nM | 2.2 nM | 340 nM | CC(C)[C@H](NC(=O)C(=O)Nc1ccccc1C(C)(C)C)C(=O)N[C@@H](CC(=O)O)C(=O)COc1c(F)c(F)cc(F)c1F | 5680 nM
720 nM | 60 nM | 1780 nM | CC(C)[C@H](NC(=O)C(=O)NC1CCCCC1)C(=O)N[C@@H](CC(=O)O)C(=O)COc1c(F)c(F)cc(F)c1F | 6120 nM
780 nM | 190 nM | 2240 nM | CC(C)[C@H](NC(=O)C(=O)NN(c1ccccc1)c1ccccc1)C(=O)N[C@@H](CC(=O)O)C(=O)COc1c(F)c(F)cc(F)c1F | 4870 nM
22100 nM | – | – | O=C(O)C[C@H](NC(=O)C1Cc2ccccc2N1C(=O)C(=O)Nc1cccc2ccccc12)C(=O)COc1c(F)c(F)cc(F)c1F (stereo partly specified) | 50000 nM
6600 nM | 270 nM | 13000 nM | CCCCCCCc1ccc(NC(=O)C(=O)N[C@H](C(=O)N[C@@H](CC(=O)O)C(=O)COc2c(F)c(F)cc(F)c2F)C(C)C)cc1 | > 50000 nM
2770 nM | – | – | O=C(O)C[C@H](NC(=O)C(NC(=O)C(=O)Nc1cccc2ccccc12)c1ccccc1)C(=O)COc1c(F)c(F)cc(F)c1F (stereo partly specified) | 500 nM
7530 nM | – | – | O=C(O)C[C@H](NC(=O)[C@H](CCc1ccccc1)NC(=O)C(=O)Nc1cccc2ccccc12)C(=O)COc1c(F)c(F)cc(F)c1F | 3000 nM
270 nM | 110 nM | 580 nM | CC(C)[C@H](NC(=O)C(=O)Nc1c(F)cc(F)c(F)c1F)C(=O)N[C@@H](CC(=O)O)C(=O)COc1c(F)c(F)cc(F)c1F | 2100 nM
630 nM | 70 nM | 2010 nM | CC(C)[C@H](NC(=O)C(=O)NN(C(=O)c1ccccc1)c1ccccc1)C(=O)N[C@@H](CC(=O)O)C(=O)COc1c(F)c(F)cc(F)c1F | 2300 nM
1850 nM | 1150 nM | 2000 nM | CC(C)[C@H](NC(=O)C(=O)Nc1cccc(Oc2ccccc2)c1)C(=O)N[C@@H](CC(=O)O)C(=O)COc1c(F)c(F)cc(F)c1F | 1100 nM
– | 6.1 nM | – | CC(C)[C@H](NC(=O)C(=O)Nc1cccc2ccccc12)C(=O)N[C@@H](CC(=O)O)C(=O)COc1c(F)c(F)cc(F)c1F | 550 nM
1280 nM | 41 nM | 270 nM | CC(C)[C@H](NC(=O)C(=O)Nc1ccc2c(c1)CCC2)C(=O)N[C@@H](CC(=O)O)C(=O)COc1c(F)c(F)cc(F)c1F | 1000 nM
> 32000 nM | 30800 nM | – | CC(C)[C@H](NC(=O)C(=O)NOCc1ccccc1)C(=O)N[C@@H](CC(=O)O)C(=O)COc1c(F)c(F)cc(F)c1F | 15000 nM
8300 nM | – | – | CC(C)[C@H](NC(=O)C(=O)Nc1cccc2ccccc12)C(=O)N[C@@H](CC(=O)O)C(=O)COS(=O)c1ccccc1 (stereo partly specified) | > 50000 nM
– | 5.2 nM | – | CC(C)[C@H](NC(=O)C(=O)Nc1cccc2ccccc12)C(=O)N[C@@H](CC(=O)O)C(=O)COc1c(F)cc(F)cc1F | 300 nM
1260 nM | – | – | O=C(O)C[C@H](NC(=O)[C@H](Cc1ccccc1)NC(=O)C(=O)Nc1cccc2ccccc12)C(=O)COc1c(F)c(F)cc(F)c1F | 2700 nM
1120 nM | – | – | CC(C)[C@H](NC(=O)C(=O)Nc1cccc2ccccc12)C(=O)N[C@@H](CC(=O)O)C(=O)COc1ccc(-c2ccccc2)cc1 | > 50000 nM

More lines, now with the values behind:

Structure (SMILES) | IC50 (THP-1) | IC50 (Jurkat) | IC50 (SKW 6.4) | IC50 (Rattus norvegicus)
CC(C)[C@H](NC(=O)C(=O)Nc1cccc2ccccc12)C(=O)N[C@@H](CC(=O)O)C(=O)COc1cccc2ccccc12 | 3060 nM | – | – | 2700 nM
CC(C)[C@H](NC(=O)C(=O)Nc1cc(F)c(F)c(F)c1F)C(=O)N[C@@H](CC(=O)O)C(=O)COc1c(F)c(F)cc(F)c1F | 570 nM | 40 nM | 1190 nM | 3500 nM
O=C(O)C[C@H](NC(=O)C1CCC(NC(=O)C(=O)Nc2cccc3ccccc23)C1)C(=O)COc1c(F)c(F)cc(F)c1F (stereo partly specified) | 930 nM | – | – | 2500 nM
COc1cc(CNC(=O)C(=O)N[C@H](C(=O)N[C@@H](CC(=O)O)C(=O)COc2c(F)c(F)cc(F)c2F)C(C)C)cc(OC)c1OC | 3500 nM | 1550 nM | 18300 nM | 9000 nM
CC(C)C[C@H](NC(=O)C(=O)Nc1cccc2ccccc12)C(=O)N[C@@H](CC(=O)O)C(=O)COc1c(F)c(F)cc(F)c1F | – | 2500 nM | – | 2580 nM
CC(C)[C@H](NC(=O)C(=O)Nc1ccccc1-c1ccccc1)C(=O)N[C@@H](CC(=O)O)C(=O)COc1c(F)c(F)cc(F)c1F | 160 nM | 200 nM | 480 nM | 2500 nM
CC(C)(C)C(NC(=O)C(=O)Nc1cccc2ccccc12)C(=O)N[C@@H](CC(=O)O)C(=O)COc1c(F)c(F)cc(F)c1F (stereo partly specified) | 270 nM | – | – | 2900 nM
CC(C)[C@H](NC(=O)C(=O)NCc1ccccc1)C(=O)N[C@@H](CC(=O)O)C(=O)COc1c(F)c(F)cc(F)c1F | 570 nM | 77.1 nM | 910 nM | 1500 nM
CC(C)[C@H](NC(=O)C(=O)Nc1cccc2c1CCCC2)C(=O)N[C@@H](CC(=O)O)C(=O)COc1c(F)c(F)cc(F)c1F | 1100 nM | 175 nM | 1070 nM | 2000 nM
CNC(=O)C(=O)N[C@H](C(=O)N[C@@H](CC(=O)O)C(=O)COc1c(F)c(F)cc(F)c1F)C(C)C | 1230 nM | 110 nM | 1040 nM | 7000 nM
CC(C)[C@H](NC(=O)C(=O)NC1CCCc2ccccc21)C(=O)N[C@@H](CC(=O)O)C(=O)COc1c(F)c(F)cc(F)c1F (stereo partly specified) | 2910 nM | 370 nM | 860 nM | 2400 nM
CC(C)[C@H](NC(=O)C(=O)Nc1c(F)cccc1F)C(=O)N[C@@H](CC(=O)O)C(=O)COc1c(F)c(F)cc(F)c1F | 380 nM | 136 nM | 1630 nM | 1000 nM
CC(C)[C@H](NC(=O)C(=O)NC12CC3CC(CC(C3)C1)C2)C(=O)N[C@@H](CC(=O)O)C(=O)COc1c(F)c(F)cc(F)c1F | 1790 nM | 1760 nM | 720 nM | 3500 nM
CCCCCCCNC(=O)C(=O)N[C@H](C(=O)N[C@@H](CC(=O)O)C(=O)COc1c(F)c(F)cc(F)c1F)C(C)C | 7710 nM | 1280 nM | 7800 nM | 7000 nM
CC(C)[C@H](NC(=O)C(=O)Nc1ccccn1)C(=O)N[C@@H](CC(=O)O)C(=O)COc1c(F)c(F)cc(F)c1F | 1430 nM | 140 nM | 2200 nM | 9400 nM
CC(C)[C@H](NC(=O)C(=O)Nc1ccccc1Br)C(=O)N[C@@H](CC(=O)O)C(=O)COc1c(F)c(F)cc(F)c1F | 540 nM | 356 nM | – | 400 nM

Structure (SMILES) | IC50 (THP-1) | IC50 (Jurkat) | IC50 (SKW 6.4) | IC50 (Rattus norvegicus)
O=C(O)C[C@H](NC(=O)C(NC(=O)C(=O)Nc1cccc2ccccc12)C1CCCCC1)C(=O)COc1c(F)c(F)cc(F)c1F (stereo partly specified) | 1440 nM | – | – | 1500 nM
O=C(O)C[C@H](NC(=O)C1CCCCN1C(=O)C(=O)Nc1cccc2ccccc12)C(=O)COc1c(F)c(F)cc(F)c1F (stereo partly specified) | – | – | – | 16000 nM
CC(C)C[C@H](NC(=O)C(=O)Nc1cccc2ccccc12)C(=O)N[C@@H](CC(=O)O)C(=O)COc1c(F)cc(F)cc1F | – | 535 nM | – | 4610 nM
CC(C)[C@H](NC(=O)C(=O)Nc1ccccc1C(F)(F)F)C(=O)N[C@@H](CC(=O)O)C(=O)COc1c(F)c(F)cc(F)c1F | 820 nM | 1.7 nM | 230 nM | 650 nM
CCCCC(NC(=O)C(=O)Nc1cccc2ccccc12)C(=O)N[C@@H](CC(=O)O)C(=O)COc1c(F)c(F)cc(F)c1F (stereo partly specified) | – | – | – | 1000 nM
CC(C)[C@H](NC(=O)C(=O)Nc1ccncc1)C(=O)N[C@@H](CC(=O)O)C(=O)COc1c(F)c(F)cc(F)c1F | 5670 nM | 15800 nM | 30100 nM | 50000 nM
CC(C)[C@H](NC(=O)C(=O)Nc1cccc2ccccc12)C(=O)N[C@@H](CC(=O)O)C(=O)COP(=O)(c1ccccc1)c1ccccc1 | 650 nM | – | – | 650 nM
CC(C)C[C@H](NC(=O)C(=O)Nc1cccc2ccccc12)C(=O)N[C@@H](CC(=O)O)C(=O)COC(=O)c1c(Cl)cccc1Cl | – | 1300 nM | – | 500 nM
CC(C)[C@H](NC(=O)C(=O)NC(c1ccccc1)c1ccccc1)C(=O)N[C@@H](CC(=O)O)C(=O)COc1c(F)c(F)cc(F)c1F | 170 nM | > 200000 nM | – | 7300 nM
COC(=O)c1cc(OCC(=O)[C@H](CC(=O)O)NC(=O)[C@@H](NC(=O)C(=O)Nc2cccc3ccccc23)C(C)C)no1 | 280 nM | – | – | 9000 nM
CC(C)[C@H](NC(=O)C(=O)Nc1cccc2ccccc12)C(=O)N[C@@H](CC(=O)O)C(=O)COP(C)(=O)c1ccccc1 (stereo partly specified) | 90 nM | – | – | 2000 nM
CC(C)[C@H](NC(=O)C(=O)N(C)c1cccc2ccccc12)C(=O)N[C@@H](CC(=O)O)C(=O)COc1c(F)c(F)cc(F)c1F | – | > 100000 nM | > 100000 nM | > 50000 nM
CC(C)[C@H](NC(=O)C(=O)Nc1cccc2ccccc12)C(=O)N[C@@H](CC(=O)O)C(=O)COc1c(F)cccc1F | 480 nM | – | – | 450 nM
CC(C)[C@H](NC(=O)C(=O)Nc1cccc2ccccc12)C(=O)N[C@@H](CC(=O)O)C(=O)COc1ccc2ccccc2c1 | 1930 nM | – | – | 7300 nM
CC(C)[C@H](NC(=O)C(=O)Nc1cccc2ccccc12)C(=O)N[C@@H](CC(=O)O)C(=O)COc1ccnc(C(F)(F)F)n1 | 250 nM | – | – | 2000 nM
CC(C)[C@H](NC(=O)C(=O)Nc1cccc2ccccc12)C(=O)N[C@@H](CC(=O)O)C(=O)COC(=O)c1c(Cl)cccc1Cl | – | 4.3 nM | – | 350 nM
